We go through two compounds from article PMC8943622 (Journal of Cerebral Blood Flow & Metabolism, 2021).

Data set [1] relates to MAGL. The data set can be described thus: [18F]T-401 PET after JW642 pretreatment. The class given is in vivo, rhesus monkey (Macaca mulatta).
Data set [2] has as its system MAGL. The data set is classed as in vivo, rhesus monkey (Macaca mulatta). The note with it: baseline; for VT mean: mean of three monkeys; for VT: M187.
The nature of data set [3]: Radiometabolite analysis of [18F]T-401 in arterial plasma. The data set is classed as in vivo, rhesus monkey. The following applies: 30 min after injection; baseline and JW642 blockade. A digest of the protocol: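 Anaesthetised monkeys had 24 serial saphenous-artery samples taken over the 120 min scan. Plasma was separated at 15000 × g, 3 min, 4 °C. Samples from 2, 5, 10, 30, 60, 90 and 120 min went to HPLC (Atlantis T3, acetonitrile/H2O 40/60, 1.0 mL/min, 254 nm). Decay-corrected parent-to-total radioactivity came from peak areas. Blockade used i.v. test compound 0.01–0.3 mg/kg, 5 min before the radioligand, in one monkey.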

The target of data set [4] is T1, MAGL (Macaca mulatta, UniProt H9ESL3).
T1 sequence (H9ESL3 1-303): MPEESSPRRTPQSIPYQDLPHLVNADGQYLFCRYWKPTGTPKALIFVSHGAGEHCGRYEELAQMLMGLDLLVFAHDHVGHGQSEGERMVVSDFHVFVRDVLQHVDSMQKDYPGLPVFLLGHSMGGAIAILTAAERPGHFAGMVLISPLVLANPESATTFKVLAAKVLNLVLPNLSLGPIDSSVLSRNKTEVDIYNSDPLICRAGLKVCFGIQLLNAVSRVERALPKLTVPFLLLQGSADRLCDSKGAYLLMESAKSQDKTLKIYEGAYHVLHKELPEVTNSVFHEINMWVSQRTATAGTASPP
Description: In vivo Scatchard plot analysis of baseline [18F]T-401 PET data. Further details: species or system rhesus monkey. The procedure, abridged:
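Three male rhesus monkeys (5–7 kg) were given ketamine 10 mg/kg i.m., then intubated and kept on 1–2% isoflurane, with a heating pad. After a 68Ge–68Ga transmission scan, a 120 min 3D list-mode emission scan began at i.v. radioligand injection (356 ± 50 MBq, 343 ± 68 GBq/μmol). Baseline data were analysed by Scatchard plot to give KD and Bmax in representative ROIs.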

Several values for one entry are separate records, joined by “and”; a condition that tells them apart may be missing. Equal values may be shown once. Read-outs that look alike come from different tables or passages of the source.

As to `O=C(OC(C(F)(F)F)C(F)(F)F)N1CCN(Cc2cccc(Oc3ccccc3)c2)CC1` [JW642], the “EC50, plasma JW642 concentration inducing 50% occupancy of MAGL” value with MAGL [1] (Hill's plot of occupancy versus plasma concentration, monkey M187) is 0.126 µg/mL and 0.1261 µg/mL. The MAGL occupancy in the data set with MAGL [1] (JW642 0.01 mg/kg i.v., Lassen's plot) is 20%; in the data set with MAGL [1] (JW642 0.3 mg/kg i.v., Lassen's plot, 0.3 mg/kg), 94% and 93%.

Broadly, the Kd is the concentration at which binding is half-saturated. As to `Cc1ccnc([18F])c1-c1cccc(N2C[C@H](N3CCN(C(=O)c4nccs4)CC3)CC2=O)c1` [[^18F]T-401, (4R)-1-{3-[2-[^18F]fluoro-4-methylpyridin-3-yl]phenyl}-4-[4-(1,3-thiazol-2-ylcarbonyl)piperazin-1-yl]pyrrolidin-2-one], the VT mean is recorded as 7.17 mL/cm^3 with MAGL [2] (CB); 11.7 mL/cm^3 with MAGL [2] (FCX); 5.95 mL/cm^3 with MAGL [2] (HIP); 9.96 mL/cm^3 in the data set with MAGL [2] (OCC); 4.73 mL/cm^3 in the data set on MAGL [2] (Pons); 9.05 mL/cm^3 with MAGL [2] (STR). This compound also registered a VT mean in the data set with MAGL [2] (THA) of 6.36 mL/cm^3. Moreover, the values for the VT with MAGL [2] (OCC) and in the data set on MAGL [2] (STR) were 11.89 mL/cm^3 and 12.51 mL/cm^3, respectively. In addition, the “time of peak brain uptake after injection” value with MAGL [2] (monkey brain) fell in the range of 5 to 15 min. Also, the “mean VT, upper end of range” value in the data set on MAGL [2] (printed as striatum) amounted to 11.7 mL/cm^3. Besides, the “non-displaceable distribution volume (VND)” value with MAGL [1] (Lassen's plot, averaged x-intercept of regression lines, monkey brain) came to 0.69 mL/cm^3. In addition, the “VND as portion of VT” value in the data set with MAGL [1] (pons) was 14.6%. Moreover, in data set [3], the “parent fraction in arterial plasma” value was “approximately 30%”. Moreover, the values for the dissociation constant (Kd) at MAGL [4] (FCX) and on MAGL [4] (HIP) were 4.18 nM and 1.09 nM, respectively.
